Results published in ChEMBL document CHEMBL4138312 (J Med Chem, 2018).

Tests used:
[1] = target: T1, Tyrosine-protein kinase JAK1 (Homo sapiens, UniProt P23458); experiment: Inhibition of cytoplasmic recombinant human GST-tagged JAK1 (886 to 1154 residues) expressed in insect cells using FITC-C6-KKHTDDGYMPMSPGVA-NH as substrate after 10 mins by caliper assay
In short: (§1)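 Biochemical kinase inhibition IC50 measured at 5 mM ATP. Values are the geometric mean of at least two independent experiments.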

[2] = target: Tyrosine-protein kinase JAK2 (Homo sapiens, UniProt O60674); experiment: Inhibition of recombinant human JAK2 (831 to 1132 residues) expressed in insect cells using 5FAM-GEEPLYWSFPAKKK-NH2 as substrate after 10 mins by caliper assay; in short: as §1
[3] = target: T2, Tyrosine-protein kinase JAK3 (Homo sapiens, UniProt P52333); experiment: Inhibition of recombinant human JAK3 (781 to 1124 residues) expressed in insect cells using 5FAM-GEEPLYWSFPAKKK-NH2 as substrate after 10 mins by caliper assay; in short: as §1
T2 sequence (P52333 whole entry): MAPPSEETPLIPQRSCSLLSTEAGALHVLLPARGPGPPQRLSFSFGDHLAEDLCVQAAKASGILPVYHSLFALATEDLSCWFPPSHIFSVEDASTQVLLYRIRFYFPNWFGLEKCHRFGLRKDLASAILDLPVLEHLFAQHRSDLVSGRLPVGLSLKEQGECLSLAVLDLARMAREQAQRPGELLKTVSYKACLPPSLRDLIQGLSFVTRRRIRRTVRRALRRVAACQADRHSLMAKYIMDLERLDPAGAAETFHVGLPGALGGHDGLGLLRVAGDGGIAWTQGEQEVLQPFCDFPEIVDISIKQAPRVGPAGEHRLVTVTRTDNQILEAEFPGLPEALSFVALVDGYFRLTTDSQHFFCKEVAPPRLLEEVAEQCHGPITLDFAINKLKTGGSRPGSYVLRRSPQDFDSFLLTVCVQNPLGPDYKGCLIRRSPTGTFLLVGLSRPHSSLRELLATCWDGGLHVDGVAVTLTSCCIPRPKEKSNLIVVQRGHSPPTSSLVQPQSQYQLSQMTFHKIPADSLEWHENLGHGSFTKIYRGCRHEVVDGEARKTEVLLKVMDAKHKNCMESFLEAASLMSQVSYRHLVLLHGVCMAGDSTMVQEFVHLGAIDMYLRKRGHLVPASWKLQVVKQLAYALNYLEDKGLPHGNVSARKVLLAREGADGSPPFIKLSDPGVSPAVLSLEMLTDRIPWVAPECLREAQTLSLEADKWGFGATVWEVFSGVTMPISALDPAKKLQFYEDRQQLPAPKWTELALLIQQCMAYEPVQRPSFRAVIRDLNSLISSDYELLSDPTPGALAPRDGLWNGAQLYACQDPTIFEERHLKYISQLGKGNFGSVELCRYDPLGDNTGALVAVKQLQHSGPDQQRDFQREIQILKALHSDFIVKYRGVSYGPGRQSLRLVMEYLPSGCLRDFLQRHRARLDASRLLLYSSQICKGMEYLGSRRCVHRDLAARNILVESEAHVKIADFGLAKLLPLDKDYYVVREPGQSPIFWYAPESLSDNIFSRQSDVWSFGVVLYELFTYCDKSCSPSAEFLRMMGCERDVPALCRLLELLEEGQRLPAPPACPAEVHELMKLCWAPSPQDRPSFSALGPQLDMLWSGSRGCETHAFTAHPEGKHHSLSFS

Homo sapiens = species on record: Homo sapiens; experiment: Selectivity ratio of IC50 for recombinant human JAK2 (831 to 1132 residues) expressed in insect cell to IC50 for cytoplasmic recombinant human GST-tagged JAK1 (886 to 1154 residues) expressed in baculovirus
In short: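 Biochemical IC50s measured against JAK1 and JAK2 at 5 mM ATP. Each IC50 is the geometric mean of at least two independent experiments. The ratio is the JAK2 IC50 divided by the JAK1 IC50.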

[4] = Octanol-water partition coefficient, log D of the compound in sodium phosphate buffer at pH 7.4 after 5 hrs by shake-flask assay; type: physicochemical
[5] = target: T1, Tyrosine-protein kinase JAK1; experiment: Inhibition of JAK1 in human NCI-H1975 cells assessed as reduction in STAT3 phosphorylation after 1 hr by ELISA; type: cell-based
In short: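 Cellular mode-of-action assay in NCI-H1975 cells, read as inhibition of STAT3 phosphorylation. EC50 was derived.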

[6] = Intrinsic clearance in human liver microsomes; type: ADME, microsome; details: read-out: CLH
[7] = target: Non-receptor tyrosine-protein kinase TYK2 (Homo sapiens, UniProt P29597); experiment: Inhibition of recombinant human N-terminal GST-tagged TYK2 (871 to 1187 residues) expressed in baculovirus expression system using 5FAM-GEEPLYWSFPAKKK-NH2 as substrate after 10 mins by caliper assay; in short: as §1
A549 = experiment: Antiproliferative activity against human A549 cells after 48 hrs by Alamar Blue based assay; type: functional; details: A549, 48 h
In short: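 Antiproliferation assay in A549 cells, reported as GI50.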

T1 sequence (P23458 whole entry, the tested form may be a part): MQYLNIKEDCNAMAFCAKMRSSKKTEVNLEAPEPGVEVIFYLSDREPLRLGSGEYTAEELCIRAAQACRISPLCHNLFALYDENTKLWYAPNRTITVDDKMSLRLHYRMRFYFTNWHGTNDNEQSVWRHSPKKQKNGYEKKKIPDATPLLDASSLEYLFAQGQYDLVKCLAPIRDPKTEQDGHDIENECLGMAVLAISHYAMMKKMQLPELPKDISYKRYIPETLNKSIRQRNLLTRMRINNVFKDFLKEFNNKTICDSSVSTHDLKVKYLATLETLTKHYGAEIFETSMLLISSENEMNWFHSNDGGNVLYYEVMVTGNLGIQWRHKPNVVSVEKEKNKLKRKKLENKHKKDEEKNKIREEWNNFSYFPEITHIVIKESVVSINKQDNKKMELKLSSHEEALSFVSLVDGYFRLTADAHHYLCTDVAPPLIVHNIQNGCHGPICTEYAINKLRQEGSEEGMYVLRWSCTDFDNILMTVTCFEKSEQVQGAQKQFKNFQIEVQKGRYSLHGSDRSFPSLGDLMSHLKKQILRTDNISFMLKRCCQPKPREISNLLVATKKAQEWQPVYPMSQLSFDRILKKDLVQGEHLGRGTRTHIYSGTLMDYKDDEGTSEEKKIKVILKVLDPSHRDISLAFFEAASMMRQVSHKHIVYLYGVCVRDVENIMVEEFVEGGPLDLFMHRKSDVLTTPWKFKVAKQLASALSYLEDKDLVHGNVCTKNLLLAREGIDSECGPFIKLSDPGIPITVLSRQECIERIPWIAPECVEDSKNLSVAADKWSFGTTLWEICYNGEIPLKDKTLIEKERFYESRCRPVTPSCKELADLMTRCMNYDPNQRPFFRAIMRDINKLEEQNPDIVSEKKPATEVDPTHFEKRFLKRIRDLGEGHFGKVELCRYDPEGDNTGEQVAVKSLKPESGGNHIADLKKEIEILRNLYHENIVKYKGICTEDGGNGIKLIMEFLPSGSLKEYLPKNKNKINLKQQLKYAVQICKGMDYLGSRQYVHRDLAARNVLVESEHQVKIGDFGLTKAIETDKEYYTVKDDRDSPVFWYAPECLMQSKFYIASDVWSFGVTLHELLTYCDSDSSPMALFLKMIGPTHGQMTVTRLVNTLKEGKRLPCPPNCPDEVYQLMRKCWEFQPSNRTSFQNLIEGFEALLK
Tyrosine-protein kinase JAK2, sequence (O60674 whole entry, the tested form may be a part): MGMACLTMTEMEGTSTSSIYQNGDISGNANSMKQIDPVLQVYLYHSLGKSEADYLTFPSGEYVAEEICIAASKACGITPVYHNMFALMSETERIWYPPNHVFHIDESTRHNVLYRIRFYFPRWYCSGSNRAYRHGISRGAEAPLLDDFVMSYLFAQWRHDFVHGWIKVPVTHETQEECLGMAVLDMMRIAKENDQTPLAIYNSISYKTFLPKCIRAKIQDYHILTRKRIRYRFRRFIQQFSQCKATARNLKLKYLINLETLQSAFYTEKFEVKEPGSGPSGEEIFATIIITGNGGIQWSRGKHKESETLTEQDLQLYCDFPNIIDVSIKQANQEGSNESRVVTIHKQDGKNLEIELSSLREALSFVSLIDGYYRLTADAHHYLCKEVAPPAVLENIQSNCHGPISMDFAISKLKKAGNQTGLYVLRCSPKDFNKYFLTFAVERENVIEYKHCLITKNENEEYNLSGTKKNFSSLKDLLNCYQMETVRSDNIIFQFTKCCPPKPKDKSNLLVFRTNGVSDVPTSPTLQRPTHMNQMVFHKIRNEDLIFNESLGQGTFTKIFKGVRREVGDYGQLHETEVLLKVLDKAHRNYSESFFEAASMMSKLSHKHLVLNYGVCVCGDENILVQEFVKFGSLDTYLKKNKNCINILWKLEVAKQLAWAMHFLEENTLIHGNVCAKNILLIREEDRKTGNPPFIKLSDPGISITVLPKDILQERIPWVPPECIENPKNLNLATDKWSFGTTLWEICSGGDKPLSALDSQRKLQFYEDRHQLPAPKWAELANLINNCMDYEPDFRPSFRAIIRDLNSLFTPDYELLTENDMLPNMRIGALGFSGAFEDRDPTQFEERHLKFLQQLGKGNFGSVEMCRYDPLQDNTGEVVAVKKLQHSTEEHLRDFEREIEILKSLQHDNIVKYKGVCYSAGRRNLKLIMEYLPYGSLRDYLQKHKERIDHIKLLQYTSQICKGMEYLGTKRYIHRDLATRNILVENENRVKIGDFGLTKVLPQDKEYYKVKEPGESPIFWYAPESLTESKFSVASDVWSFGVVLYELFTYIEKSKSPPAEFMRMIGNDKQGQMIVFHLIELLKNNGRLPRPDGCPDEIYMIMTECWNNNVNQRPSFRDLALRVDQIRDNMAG
Non-receptor tyrosine-protein kinase TYK2, sequence (P29597 whole entry, the tested form may be a part): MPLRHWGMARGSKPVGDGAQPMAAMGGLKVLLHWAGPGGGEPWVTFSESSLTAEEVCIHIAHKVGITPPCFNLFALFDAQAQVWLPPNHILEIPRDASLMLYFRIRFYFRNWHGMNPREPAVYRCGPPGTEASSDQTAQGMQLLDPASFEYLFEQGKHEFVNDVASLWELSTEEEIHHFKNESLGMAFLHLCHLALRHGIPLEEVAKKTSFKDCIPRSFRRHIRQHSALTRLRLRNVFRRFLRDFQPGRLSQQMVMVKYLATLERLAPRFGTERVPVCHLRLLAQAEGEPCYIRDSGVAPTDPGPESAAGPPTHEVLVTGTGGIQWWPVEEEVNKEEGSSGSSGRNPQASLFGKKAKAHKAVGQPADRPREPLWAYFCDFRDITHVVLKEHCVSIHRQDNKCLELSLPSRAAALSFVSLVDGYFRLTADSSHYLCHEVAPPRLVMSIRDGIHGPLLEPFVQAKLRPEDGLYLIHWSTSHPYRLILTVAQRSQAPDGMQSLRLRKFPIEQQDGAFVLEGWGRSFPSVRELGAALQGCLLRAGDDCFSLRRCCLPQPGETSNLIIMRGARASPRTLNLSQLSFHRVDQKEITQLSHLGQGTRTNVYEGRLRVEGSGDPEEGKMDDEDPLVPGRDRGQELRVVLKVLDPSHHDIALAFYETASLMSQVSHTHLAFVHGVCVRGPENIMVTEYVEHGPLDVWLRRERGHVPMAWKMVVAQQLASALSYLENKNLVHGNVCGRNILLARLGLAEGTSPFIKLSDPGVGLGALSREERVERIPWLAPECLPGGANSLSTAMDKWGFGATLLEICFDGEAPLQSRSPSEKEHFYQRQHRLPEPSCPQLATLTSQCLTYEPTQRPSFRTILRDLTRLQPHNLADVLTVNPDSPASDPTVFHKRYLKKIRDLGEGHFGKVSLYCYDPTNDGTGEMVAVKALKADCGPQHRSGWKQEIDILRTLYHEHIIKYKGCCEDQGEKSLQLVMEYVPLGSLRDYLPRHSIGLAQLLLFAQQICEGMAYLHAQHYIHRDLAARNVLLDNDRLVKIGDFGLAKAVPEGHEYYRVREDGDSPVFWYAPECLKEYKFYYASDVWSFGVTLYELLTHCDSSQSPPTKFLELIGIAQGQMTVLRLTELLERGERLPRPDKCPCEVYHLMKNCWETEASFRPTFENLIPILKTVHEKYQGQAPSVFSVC

IC50 [1] [nM] | IC50 [2] [nM] | IC50 [3] [nM] | Ratio IC50 (Homo sapiens) | logD at 5 h [4] | EC50 [5] [nM] | microsomal CLint [6] [µL/min/mg] | IC50 [7] [nM] | GI50 (A549) [nM] | Structure (SMILES)
< 3 | 36 | 464 | > 10 |  |  |  |  |  | CN1CCN(c2cc(Nc3nccc(Nc4ccc(F)c(Cl)c4F)n3)cc(S(C)(=O)=O)c2)CC1
< 3 | 1180 | > 27900 |  | 0.82 | 92 | 7.32 |  |  | Cc1cnc(Nc2cc(N3C[C@@H]4C[C@H]3CN4C)cc(S(C)(=O)=O)c2)nc1Nc1cccc(CO)c1
3 to 100 | 13900 | > 30000 | 140 | 1.75 |  |  |  |  | CN1CCN(c2cc(Nc3nccc(Nc4cccc(CO)c4)n3)cc(S(C)(=O)=O)c2)CC1
26 | > 30000 |  |  |  | 50 |  | 24700 |  | Cc1cnc(Nc2cc(N3C[C@@H]4C[C@H]3CN4C)cnc2F)nc1N[C@H](C)C(C)C
117 | > 30000 | > 30000 |  |  | 101 |  |  |  | Cc1cnc(Nc2cc(N3C[C@@H]4C[C@H]3CN4C)ccc2F)nc1Nc1cccc(CO)c1
< 3 | 722 | 12600 | > 240 | 2.16 |  |  |  |  | CN1CCN(c2cc(Nc3ncc(Cl)c(Nc4cccc(CO)c4)n3)cc(S(C)(=O)=O)c2)CC1
< 3 | 363 | 6540 | > 120 | 2.43 |  |  |  |  | CN1CCN(c2cc(Nc3ncc(Br)c(Nc4cccc(CO)c4)n3)cc(S(C)(=O)=O)c2)CC1
55 | 357 | 20300 | 6.5 |  |  |  |  |  | Cc1cnc(Nc2cccc(N3CCN(C)CC3)c2)nc1Nc1cccc(CO)c1
4 | < 3 | 371 | < 0.75 |  |  |  |  |  | Cc1cnc(Nc2cc(N3CCOCC3)cc(N3CCOCC3)c2)nc1Nc1cccc(CO)c1
13 | 417 | > 30000 | 32 |  |  |  |  |  | Cc1cnc(Nc2cc(N3CCOCC3)cc(S(C)(=O)=O)c2)nc1Nc1cccc(CO)c1
16 | 376 | 18100 |  |  | 37 |  |  |  | Cc1cnc(Nc2cc(C(F)F)cc(N3C[C@@H]4C[C@H]3CN4C)c2)nc1Nc1cccc(CO)c1
12 | 1030 | > 30000 |  | 1.9 | 189 |  |  |  | COCCN1CCN(c2cc(Nc3ncc(C)c(Nc4cccc(CO)c4)n3)cc(S(C)(=O)=O)c2)CC1

The remaining lines, values behind:

Structure (SMILES) | IC50 [1] [nM] | IC50 [2] [nM] | IC50 [3] [nM] | Ratio IC50 (Homo sapiens) | logD at 5 h [4] | EC50 [5] [nM] | microsomal CLint [6] [µL/min/mg] | IC50 [7] [nM] | GI50 (A549) [nM]
Cc1cnc(Nc2cc(N3C[C@@H](C)N[C@@H](C)C3)cc(S(C)(=O)=O)c2)nc1Nc1cccc(CO)c1 | 5 | 996 | > 30000 |  | 1.24 | 325 |  |  | 
Cc1cnc(Nc2cc(N3CCNCC3)cc(S(C)(=O)=O)c2)nc1Nc1cccc(CO)c1 | < 3 | 951 | > 30000 |  | 1.09 | 496 |  |  | 
CC(=O)N1CCN(c2cc(Nc3ncc(C)c(Nc4cccc(CO)c4)n3)cc(S(C)(=O)=O)c2)CC1 | 10 | 347 | 24600 |  | 1.74 | > 3000 |  |  | 
Cc1cnc(Nc2cc(N3CCN(CCO)CC3)cc(S(C)(=O)=O)c2)nc1Nc1cccc(CO)c1 | 6 | 817 | > 30000 |  | 1.29 | > 3000 |  |  | 
Cc1cnc(Nc2cc(N3C[C@@H]4C[C@H]3CN4C)cc(C(F)F)c2F)nc1Nc1cccc(CO)c1 | 55 | > 30000 | > 30000 |  |  | 26 |  |  | 
CN1CCN(c2cc(Nc3ncc(F)c(Nc4cccc(CO)c4)n3)cc(S(C)(=O)=O)c2)CC1 | 42 | 6410 | > 30000 | 150 | 1.84 |  |  |  | 
Cc1cnc(Nc2cc(N3C[C@@H]4C[C@H]3CN4C)cnc2F)nc1Nc1cccc(CO)c1 | 40 | > 30000 | > 30000 |  |  | 68 |  |  | 253
CCC(CC)Nc1nc(Nc2cc(N3C[C@@H]4C[C@H]3CN4C)cnc2F)ncc1C | 29 | > 30000 | > 30000 |  |  | 44 |  | > 30000 | > 10000
Cc1cnc(Nc2cc(N3CCN(C)CC3)cc(S(C)(=O)=O)c2)nc1Nc1cccc(CO)c1 | < 3 | 929 | > 30000 | > 309 | 1.74 | 99 | 59.5 |  | 
